Laboratory results published in ChEMBL document CHEMBL1149177, “Meta-substituted aryl(thio)ethers as potent partial agonists (or antagonists) for the histamine H3 receptor lacking a nitrogen atom in the side chain” (J Med Chem, 2004).

Legend:
[1] = molecular target: Histamine H3 receptor (Cavia porcellus) (UniProt Q9JI35); assay: Tested for activity of compound against histamine H3 receptor in guinea pig ileum; Antagonist; type: functional, tissue-based; conditions: filed as antagonist
Histamine H3 receptor = Histamine H3 receptor (Rattus norvegicus, UniProt Q9QYN8); assay: In vitro inhibitory activity against histamine H3 receptor using [3H]histamine as radioligand from rat cerebral cortex synaptosomes; type: subcellular, Brain
Summary of the method: (§1)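 Rat cerebral cortex synaptosomes preincubated 30 min at 37 °C with L-[3H]histidine to label histamine stores; K+-evoked depolarization-induced [3H]histamine release measured. Intrinsic activity taken as maximal inhibition by test substance relative to that from histamine (1 μM). Antagonism read as blockade of the histamine effect, expressed as Ki.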

Mus musculus [2] = assay: In vivo inhibition of brain N-methyl-histamine formation in mice when administered perorally in presence of oxalate salt; type: functional; conditions: po
Summary of the method: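 Male Swiss mice (18–22 g), groups of 6–12, given oxalate salt orally as solution or suspension in 1% methylcellulose. Cerebral cortex taken 90 min after dosing, homogenized in ice-cold 0.4 N perchloric acid. Nτ-methylhistamine measured by radioimmunoassay. Agonist maximal effect referenced to imetit 10 mg/kg; antagonist maximal effect referenced to thioperamide 10 mg/kg. ED50 given as free base.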

[3] = molecular target: Histamine H3 receptor (Mus musculus) (UniProt P58406); assay: Activity against Histamine H3 receptor mediated inhibition of [3H]norepinephrine release from mouse brain; Partial agonist; type: functional; conditions: filed as partial agonist
Cavia porcellus = species: Cavia porcellus; assay: Tested for activity of compound against neurogenic contractions of guinea pig jejunum; Potent antagonist; type: functional; conditions: filed as antagonist
Mus musculus [4] = species: Mus musculus; assay: Intrinsic activity was determined inhibition of brain N-mehtylhistamine formation in mice relative to imetit; type: functional
Summary of the method: (§2)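 Oxalate salt given orally as solution or suspension in 1% methylcellulose to groups of 6–12 male Swiss mice (18–22 g); doses 0.15–30 mg/kg. Cerebral cortex taken 90 min later, homogenized in ice-cold 0.4 N perchloric acid, Nτ-methylhistamine measured by radioimmunoassay. Agonist maxima referenced to imetit 10 mg/kg; antagonist maxima to thioperamide 10 mg/kg; ED50 as free base.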

[5] = molecular target: Histamine H3 receptor (Rattus norvegicus) (UniProt Q9QYN8); assay: In vitro intrinsic activity against histamine H3 receptor using [3H]histamine as radioligand from rat cerebral cortex synaptosomes with respect to histamine; type: subcellular; conditions: Brain; summary of the method: as §1
[6] = molecular target: Histamine H3 receptor (Rattus norvegicus) (UniProt Q9QYN8); assay: In vitro activity against histamine H3 receptor in rat synaptosomes; Partial agonist; type: functional, subcellular; conditions: Brain; filed as partial agonist; summary of the method: as §1
[7] = molecular target: Histamine H3 receptor (Homo sapiens) (UniProt Q9Y5N1); assay: Tested in vivo for activity against histamine H3 receptor; Full agonist; type: functional, organism-based; conditions: filed as agonist; summary of the method: as §2
[8] = molecular target: Histamine H3 receptor (Cavia porcellus) (UniProt Q9JI35); assay: In vitro activity against histamine H3 receptor in guinea pig ileum; Antagonist; type: functional, tissue-based; conditions: filed as antagonist
[9] = molecular target: Histamine H3 receptor (Rattus norvegicus) (UniProt Q9QYN8); assay: In vitro intrinsic activity against histamine H3 receptor using [3H]histamine as radioligand from rat cerebral cortex synaptosomes with respect to histamine; No detectable agonism.; type: functional, subcellular; conditions: Brain; summary of the method: as §1
Rattus norvegicus = species: Rattus norvegicus; assay: In vitro effective concentration of compound required to reduce histamine release from rat synaptosomes; type: functional; conditions: Brain; summary of the method: as §1
[10] = molecular target: Histamine H3 receptor (Homo sapiens) (UniProt Q9Y5N1); assay: Tested for activity against histamine H3 receptor; Weak antagonist; type: functional; conditions: filed as antagonist
Mus musculus [11] = assay: In vivo Intrinsic activity inhibition of brain N-mehtylhistamine formation in mice relative to imetit; Antagonist.; type: functional; summary of the method: as §2
[12] = molecular target: Histamine H3 receptor (Homo sapiens) (UniProt Q9Y5N1); assay: Agonistic activity against histamine H3 receptor; Partial agonist; type: functional; conditions: filed as partial agonist
[13] = molecular target: Histamine H3 receptor (Mus musculus) (UniProt P58406); assay: Tested for activity against histamine H3 receptor in vivo in mice; Weak agonist; type: functional, organism-based; conditions: filed as partial agonist; summary of the method: as §2

Sequence of Histamine H3 receptor (Rattus norvegicus) (Q9QYN8 whole entry): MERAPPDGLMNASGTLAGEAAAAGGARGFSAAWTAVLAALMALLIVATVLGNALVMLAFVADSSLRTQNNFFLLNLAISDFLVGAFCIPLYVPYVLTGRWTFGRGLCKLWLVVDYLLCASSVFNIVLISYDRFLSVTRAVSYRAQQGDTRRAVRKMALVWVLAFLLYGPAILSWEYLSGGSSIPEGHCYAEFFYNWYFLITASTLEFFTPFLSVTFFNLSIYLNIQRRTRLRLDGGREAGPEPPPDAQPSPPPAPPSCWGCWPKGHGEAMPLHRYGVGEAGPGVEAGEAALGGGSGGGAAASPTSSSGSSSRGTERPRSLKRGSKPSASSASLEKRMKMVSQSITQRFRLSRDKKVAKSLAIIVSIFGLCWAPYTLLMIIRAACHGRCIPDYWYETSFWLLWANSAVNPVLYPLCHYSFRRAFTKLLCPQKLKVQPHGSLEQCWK
Sequence of Histamine H3 receptor (Q9QYN8 whole entry): as above
Sequence of Histamine H3 receptor (Cavia porcellus) (Q9JI35 whole entry): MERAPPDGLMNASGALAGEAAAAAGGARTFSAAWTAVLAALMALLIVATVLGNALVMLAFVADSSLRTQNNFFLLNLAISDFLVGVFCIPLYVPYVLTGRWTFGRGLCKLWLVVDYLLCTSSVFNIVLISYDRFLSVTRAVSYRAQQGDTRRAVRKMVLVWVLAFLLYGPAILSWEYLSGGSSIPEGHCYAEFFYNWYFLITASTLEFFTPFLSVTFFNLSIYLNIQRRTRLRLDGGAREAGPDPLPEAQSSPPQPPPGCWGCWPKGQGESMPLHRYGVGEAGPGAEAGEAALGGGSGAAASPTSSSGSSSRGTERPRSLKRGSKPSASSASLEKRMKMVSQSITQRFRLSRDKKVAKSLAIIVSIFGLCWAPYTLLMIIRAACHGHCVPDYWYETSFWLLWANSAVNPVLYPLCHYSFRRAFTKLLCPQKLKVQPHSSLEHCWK
Sequence of Histamine H3 receptor (Mus musculus) (P58406 whole entry): as the sequence (Q9QYN8 whole entry) above, with T15A, A286T, A290G, R387H, I389V counted along it
Sequence of Histamine H3 receptor (Homo sapiens) (Q9Y5N1 whole entry): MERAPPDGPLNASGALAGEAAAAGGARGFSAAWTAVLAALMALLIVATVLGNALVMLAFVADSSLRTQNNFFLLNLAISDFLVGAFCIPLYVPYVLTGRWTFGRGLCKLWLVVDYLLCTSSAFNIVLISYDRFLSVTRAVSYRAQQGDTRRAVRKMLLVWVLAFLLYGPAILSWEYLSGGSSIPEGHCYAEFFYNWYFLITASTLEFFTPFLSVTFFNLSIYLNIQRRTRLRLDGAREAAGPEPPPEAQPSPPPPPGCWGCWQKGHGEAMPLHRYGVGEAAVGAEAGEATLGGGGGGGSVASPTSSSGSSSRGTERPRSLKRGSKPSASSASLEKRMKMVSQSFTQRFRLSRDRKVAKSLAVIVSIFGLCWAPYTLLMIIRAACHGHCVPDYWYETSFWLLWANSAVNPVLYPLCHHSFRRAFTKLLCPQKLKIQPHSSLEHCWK

Q: Which Activity [1] does the source give for CC(C)CNC(=O)OCCCc1c[nH]cn1 here?
A: The Activity was “Antagonist”.

Q: How did the Ki (Histamine H3 receptor) turn out when CCc1cccc(OCCCc2cnc[nH]2)c1 was run?
A: The Ki was 15 nM.

Q: FC(F)(F)c1ccccc1OCCCc1c[nH]cn1 was tested. Which ED50 (Mus musculus [2]) did it give?
A: Its ED50 is greater than 10 mg/kg.

Q: What about the Ki (Histamine H3 receptor) of the same molecule?
A: Its Ki is roughly 500 nM.

Q: What does the source list for C[C@H]1NCC[C@@H]1c1c[nH]cn1?
A: Activity [3]: Partial agonist; Activity (Cavia porcellus): Antagonist

Q: Which results are given for O=[N+]([O-])c1cccc(OCCCc2c[nH]cn2)c1?
A: ED50 (Mus musculus [2]): 1.1 mg/kg; Intrinsic activity (Mus musculus [4]): 0.61; Intrinsic activity [5]: 0.1

Q: For FC(F)(F)c1cccc(OCCCCc2c[nH]cn2)c1, which Intrinsic activity (Mus musculus [4]) is on record?
A: Its Intrinsic activity is 0.7.

Q: How did the ED50 (Mus musculus [2]) turn out when S=C(NC1CCCCC1)N1CCC(c2cnc[nH]2)CC1 [THIOPERAMIDE] was run?
A: The ED50 was 1 mg/kg.

Q: CC(C)(C)c1cccc(OCCCc2cnc[nH]2)c1 was tested. Which Ki (Histamine H3 receptor) did it give?
A: Its Ki is 22 nM.

Q: For NC[C@H]1CC[C@H](c2c[nH]cn2)O1, which Activity [3] is on record?
A: Its Activity is “Partial agonist”.

Q: And the Activity (Cavia porcellus)?
A: Its Activity is “Antagonist”.

Q: Which Ki (Histamine H3 receptor) does the source give for Brc1cccc(OCCCc2cnc[nH]2)c1 here?
A: The Ki was 19 nM.

Q: For O=[N+]([O-])c1cccc(OCCCc2cnc[nH]2)c1, which Ki (Histamine H3 receptor) is on record?
A: Its Ki is 9.4 nM.

Q: Which results are given for N=C(N)CCCc1c[nH]cn1?
A: Activity [3]: Partial agonist; Activity (Cavia porcellus): Antagonist

Q: How did the Activity [6] turn out when CC(C)CCOCCCc1c[nH]cn1 was run?
A: The Activity was “Partial agonist”.

Q: What about the Activity [7] of the same molecule?
A: The Activity was “Agonist”.

Q: And the Activity [8]?
A: Its Activity is “Antagonist”.

Q: With CC(C)(C)CCOCCCc1c[nH]cn1 as the molecule, how does the Activity [7] read?
A: The Activity was “Agonist”.

Q: CCc1cccc(OCCCc2c[nH]cn2)c1 was tested. Which ED50 (Mus musculus [2]) did it give?
A: The ED50 was roughly 1 mg/kg.

Q: And the Intrinsic activity (Mus musculus [4])?
A: Its Intrinsic activity is 0.85.

Q: And the Intrinsic activity [5]?
A: The Intrinsic activity was 0.2.

Q: What does the source list for N#Cc1cccc(OCCCc2cnc[nH]2)c1?
A: ED50 (Mus musculus [2]): > 10 mg/kg; Ki (Histamine H3 receptor): 108 nM

Q: With CC(C)(C)CNC(=O)OCCCc1c[nH]cn1 as the molecule, how does the Activity [1] read?
A: Its Activity is “Antagonist”.

Q: What does the source list for FC(F)(F)c1cccc(CCCCc2c[nH]cn2)c1?
A: ED50 (Mus musculus [2]): 6.5 mg/kg; Intrinsic activity (Mus musculus [4]): 0; Ki (Histamine H3 receptor): 38 nM

Q: How did the ED50 (Mus musculus [2]) turn out when c1ccc(OCCCc2c[nH]cn2)cc1 was run?
A: Its ED50 is greater than 10 mg/kg.

Q: How did the ED50 (Mus musculus [2]) turn out when CC(C)c1cccc(OCCCc2c[nH]cn2)c1 was run?
A: Its ED50 is 0.5 mg/kg.

Q: And the Intrinsic activity (Mus musculus [4])?
A: Its Intrinsic activity is 0.82.

Q: And the Intrinsic activity [5]?
A: The Intrinsic activity was 0.3.

Q: How did the ED50 (Mus musculus [2]) turn out when N#Cc1ccc(OCCCc2c[nH]cn2)cc1 was run?
A: The ED50 was 0.54 mg/kg.

Q: And the Intrinsic activity (Mus musculus [4])?
A: The Intrinsic activity was 0.

Q: Cc1cccc(OCCCc2cnc[nH]2)c1 was tested. Which ED50 (Mus musculus [2]) did it give?
A: The ED50 was greater than 10 mg/kg.

Q: What about the Ki (Histamine H3 receptor) of the same molecule?
A: Its Ki is 37 nM.

Q: Which ED50 (Mus musculus [2]) does the source give for FC(F)(F)c1cccc(SCCCc2c[nH]cn2)c1 here?
A: The ED50 was greater than 10 mg/kg.

Q: What about the Ki (Histamine H3 receptor) of the same molecule?
A: Its Ki is 38 nM.

Q: For Brc1cccc(OCCCc2c[nH]cn2)c1, which ED50 (Mus musculus [2]) is on record?
A: Its ED50 is greater than 10 mg/kg.

Q: And the Intrinsic activity [9]?
A: Its Intrinsic activity is less than 0.1.

Q: CC(C)(C)c1cccc(OCCCc2c[nH]cn2)c1 was tested. Which ED50 (Mus musculus [2]) did it give?
A: The ED50 was 0.8 mg/kg.

Q: What about the Intrinsic activity (Mus musculus [4]) of the same molecule?
A: The Intrinsic activity was 0.78.

Q: And the Intrinsic activity [5]?
A: The Intrinsic activity was 0.28.

Q: Which ED50 (Mus musculus [2]) does the source give for FC(F)(F)c1cccc(SCCc2c[nH]cn2)c1 here?
A: Its ED50 is 0.94 mg/kg.

Q: What about the Intrinsic activity (Mus musculus [4]) of the same molecule?
A: Its Intrinsic activity is 0.7.

Q: What about the Intrinsic activity [5] of the same molecule?
A: Its Intrinsic activity is 0.4.

Q: For FC(F)(F)c1cccc(OCCCc2c[nH]cn2)c1, which ED50 (Mus musculus [2]) is on record?
A: The ED50 was 0.6 mg/kg.

Q: And the Intrinsic activity (Mus musculus [4])?
A: Its Intrinsic activity is 1.

Q: What about the Ki (Histamine H3 receptor) of the same molecule?
A: The Ki was 8.4 nM.

Q: What about the EC50 (Rattus norvegicus) of the same molecule?
A: Its EC50 is 98 nM.

Q: What about the Intrinsic activity [9] of the same molecule?
A: The Intrinsic activity was 0.4.

Q: CC(C)NC(=O)OCCCc1c[nH]cn1 was tested. Which Activity [10] did it give?
A: Its Activity is “Partial antagonist”.

Q: What about the Activity [1] of the same molecule?
A: Its Activity is “Antagonist”.

Q: Which results are given for NCC[C@@H]1C[C@@H]1c1c[nH]cn1?
A: Activity [3]: Partial agonist; Activity (Cavia porcellus): Antagonist

Q: What does the source list for CC(=O)c1cccc(OCCCc2c[nH]cn2)c1?
A: ED50 (Mus musculus [2]): 0.4 mg/kg; Intrinsic activity (Mus musculus [4]): 0.9; Intrinsic activity [5]: 0.15

Q: CC(C)c1cccc(OCCCc2cnc[nH]2)c1 was tested. Which Ki (Histamine H3 receptor) did it give?
A: The Ki was 29 nM.

Q: With CC(NC(=O)OCCCc1c[nH]cn1)C(C)(C)C (stereo not drawn) as the molecule, how does the Activity [1] read?
A: The Activity was “Antagonist”.

Q: FC(F)(F)c1cc(OCCCc2c[nH]cn2)cc(C(F)(F)F)c1 was tested. Which ED50 (Mus musculus [2]) did it give?
A: The ED50 was 4.8 mg/kg.

Q: And the Intrinsic activity (Mus musculus [4])?
A: The Intrinsic activity was 0.

Q: What about the Ki (Histamine H3 receptor) of the same molecule?
A: The Ki was 116 nM.

Q: How did the ED50 (Mus musculus [2]) turn out when FC(F)(F)c1cccc(OCCc2c[nH]cn2)c1 was run?
A: The ED50 was less than 10 mg/kg.

Q: And the Ki (Histamine H3 receptor)?
A: Its Ki is 18 nM.

Q: What about the Intrinsic activity (Mus musculus [11]) of the same molecule?
A: Its Intrinsic activity is 0.

Q: With FC(F)(F)c1ccc(OCCCc2c[nH]cn2)cc1 as the molecule, how does the ED50 (Mus musculus [2]) read?
A: The ED50 was 0.6 mg/kg.

Q: And the Intrinsic activity (Mus musculus [4])?
A: The Intrinsic activity was 0.

Q: How did the Activity [3] turn out when NCCCCCc1c[nH]cn1 was run?
A: The Activity was “Partial agonist”.

Q: What about the Activity (Cavia porcellus) of the same molecule?
A: The Activity was “Antagonist”.

Q: How did the Activity [3] turn out when c1nc(CC2CCNCC2)c[nH]1 was run?
A: The Activity was “Partial agonist”.

Q: What about the Activity (Cavia porcellus) of the same molecule?
A: The Activity was “Antagonist”.

Q: How did the Activity [3] turn out when N=C(N)SCCc1c[nH]cn1 was run?
A: Its Activity is “Partial agonist”.

Q: What about the Activity (Cavia porcellus) of the same molecule?
A: Its Activity is “Antagonist”.

Q: What does the source list for C[C@@H](N)Cc1c[nH]cn1?
A: Activity [3]: Partial agonist; Activity (Cavia porcellus): Antagonist

Q: With Ic1ccc(COCCCc2c[nH]cn2)cc1 as the molecule, how does the Activity [12] read?
A: The Activity was “Partial agonist”.

Q: What does the source list for CC(C)(C)NC(=O)OCCCc1c[nH]cn1?
A: Activity [13]: Partial agonist; Activity [1]: Antagonist

Q: Which Ki (Histamine H3 receptor) does the source give for CC(=O)c1cccc(OCCCc2cnc[nH]2)c1 here?
A: Its Ki is 20 nM.
